HCV NS3 hel inh: inhibitors of HCV NS3 helicase, primary screen, biochemical, Cy5 molecular beacon fluorescence; Hepatitis C virus NS3 helicase; NS3 helicase DNA unwinding; inhibition, % at 10.9 µM; actives 0.56% (n = 290,000); AID 1800, 2009;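 active = inhibition above the mean of all tested compounds plus 3 SD, set per campaign, cut at about 35% in these data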;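 also: 0% = DMSO wells and 100% = thioflavine S control wells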
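System: Hepatitis C virus NS3 helicase domain fragment enzyme | Reagent: Annealed dual-labelled DNA beacon duplex, ATP-started | Compound dosing: 10.9 µM single point, 0.8% DMSO | Incubation: 1 h reaction at 25 °C, ATP-initiated | Technique: Cy5 fluorescence | Evaluation: Percent inhibition from t60/t0 fluorescence ratio | Benchmarks: Low DMSO, high thioflavine S at 110 µM | Replication: Singlicate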
TAAR1 ag: human TAAR1 agonists, primary screen, Fluo-8 calcium fluorescence, CHO RD-HGA16 cells. vehicle wells 0%, saturating PEA agonist 100%. activation, % at 3 µM. actives 0.99% (n = 360,000);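 active = activation above the mean activation of all test compounds in the run plus 3 SD, cut at about 38% in these data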
Target sequence (Q96RJ0 whole entry, looked up): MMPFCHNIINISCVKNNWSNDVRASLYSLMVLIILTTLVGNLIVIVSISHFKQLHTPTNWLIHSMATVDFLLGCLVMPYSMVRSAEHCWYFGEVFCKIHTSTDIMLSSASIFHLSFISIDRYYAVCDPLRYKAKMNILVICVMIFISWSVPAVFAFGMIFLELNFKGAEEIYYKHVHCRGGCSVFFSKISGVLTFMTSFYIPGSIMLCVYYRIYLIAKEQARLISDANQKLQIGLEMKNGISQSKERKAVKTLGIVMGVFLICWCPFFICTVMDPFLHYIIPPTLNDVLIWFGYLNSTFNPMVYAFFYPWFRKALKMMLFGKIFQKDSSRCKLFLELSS
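Test system: RD-HGA16 (CHO) cells co-expressing Gα16 and hTAAR1 | Doses: Single dose, 3 µM | Schedule: 17-24 h seeding, 75 min 37 °C dye, 30 min RT | Evaluation: % activation from peak over basal fluorescence ratio, DMSO-to-PEA scaled | Technique: Kinetic Fluo-8 calcium fluorescence | Benchmarks: Low control DMSO, high control PEA (EC100)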
HCV core dimer: inhibitors of HCV core protein dimerization, primary screen, biochemical, TR-FRET, high-throughput. actives 0.33% (n = 300,000). inhibition, % at 5 µM. TR-FRET GST/Flag-core106 dimerization, 1536-well;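 active = inhibition above the mean of all tested compounds plus 3 SD, set per screening campaign, cut at about 45% in these data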
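Assay system: GST-tagged and Flag-tagged HCV core protein residues 1-106 / Times: compound-protein-antibody incubation 4 h at 22.5 °C / Signal: time-resolved FRET, ex 340 nm, em 617 and 671 nm / Evaluation: % inhibition based on acceptor/donor emission ratio / Benchmarks: wells lacking GST-core106 and wells with excess unlabelled core106 / Repeats: singlicate, one well per compound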
rCAG RNA binder: binders of r(CAG) RNA repeats, primary screen, biochemical, fluorescence | r(CAG) RNA repeat, TO-PRO-1 dye displacement fluorescence | inhibition, % at 3 µM | actives 1.3% (n = 370,000) | AID 651821, 2012;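 active = inhibition above the plate cutoff, the mean of all test compounds on that plate plus 3 SD, cut at about 35% in these data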;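 also: 0% = DMSO alone and 100% = 100 µM mitoxantrone as full dye displacement; higher means more dye released from RNA so lower well fluorescence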
TAAR1 antagonist: human TAAR1 antagonists, primary screen, Fluo-8 calcium fluorescence, CHO RD-HGA16 cells; Trace amine-associated receptor 1 (Homo sapiens), Q96RJ0; antagonist; inhibition, % at 3 µM; actives 1.5% (n = 360,000);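 active = inhibition above a per-plate cutoff, the mean inhibition of test compounds on that plate plus 3 SD, cut at about 49% in these data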;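 also: 0% = DMSO plus EC80 beta-PEA response and 100% = DMSO alone without agonist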
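Test system: CHO RD-HGA16 cells bearing hTAAR1 | Reagent: β-PEA, EC80 | Compound dosing: 3 µM, single point | Schedule: Dye loading 75 min at 37 °C, then 30 min room temperature | Signal: Calcium fluorescence with Fluo-8 | Evaluation: Percent inhibition of PEA-evoked calcium signal, max/basal emission ratio | Control set: DMSO-only wells and EC80 β-PEA-stimulated wells | Repeats: Singlicate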
TAAR1 nonsel count: nonselective antagonists in TAAR1 counter-screen cells, counter-screen for hTAAR1 antagonist project, cell-based, fluorescence, calcium; inhibition, % at 3 µM; AID 651780, 2012; actives 77% (n = 2,400); shares compounds with TAAR1 antagonist; counterscreen cell line, antagonist mode; in the data active = inhibition above about 22%;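 also: CHO-Ga16 host cells stimulated with ATP at an EC80 level; 0% = agonist EC80 plus vehicle and 100% = vehicle without agonist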
TAAR1 antag conf: human TAAR1 antagonists, retest of hits, confirmation, cell-based, fluorescence; shares compounds with TAAR1 antagonist; TAAR1-expressing cells, fluorescence antagonist read-out; inhibition, % at 3 µM; actives 40% (n = 2,400); AID 651785, 2012; in the data active = inhibition above about 49%;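 also: CHO-Ga16 host cells challenged with agonist PEA near its EC80; 0% = agonist at EC80 plus vehicle and 100% = vehicle with no agonist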
Ga16 ag counter: calcium activation in Ga16-expressing cells, counter-screen for TAAR1 antagonist project, cell-based, fluorescence; shares compounds with TAAR1 antagonist; agonist counterscreen; activation, % at 3 µM; actives 18% (n = 2,400); AID 651953, 2012; in the data active = activation above about 12%;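 also: 0% = vehicle wells and 100% = saturating stimulus response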
TAAR1 ag counter: TAAR1 activation by candidate antagonists – cell-based, fluorescence, counter-screen for TAAR1 antagonist project; shares compounds with TAAR1 antagonist; hTAAR1 cell line, agonist mode; activation, % at 3 µM; actives 2% (n = 2,400); AID 651955, 2012; in the data active = activation above about 37%;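 also: CHO cells stably expressing TAAR1 with calcium dye readout; 0% = DMSO vehicle and 100% = full agonist response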
* marks the source's active call; other numbers are inactive results; · = no result shown. A selection: hits, their analogues and other compounds. The true share with any hit is near 3.7%.

SMILES | HCV NS3 hel inh | TAAR1 ag | HCV core dimer | rCAG RNA binder | TAAR1 antagonist | TAAR1 nonsel count | TAAR1 antag conf | Ga16 ag counter | TAAR1 ag counter
COc1ccc(NC(=O)c2cc(-c3ccc(C)o3)nc3ccccc23)c(OC)c1 | · | 7 | 10 | 2 | 75* | 33* | 46 | 9 | 6
N#CCCCc1cn(-c2ccc(-c3noc4c3C(=O)N(CC(=O)N3CCOCC3)CC4)cc2)nn1 | · | · | · | 0 | · | · | · | · | ·
Cc1ccc(Cn2c(=O)n(Cc3ccc(C(=O)NCC4COC4)cc3)c(=O)c3ccccc32)cc1 | · | · | · | 6 | · | · | · | · | ·
CCOc1ccc(NC(=O)CNC(=O)c2nn(-c3ccc(OC)c(OC)c3)c(=O)c3ccccc23)cc1 | 6 | 21 | -48 | 2 | 46 | · | · | · | ·
Cc1cccc(-n2cc(-c3ccccc3)c3c(N4CCOCC4)ncnc32)c1 | -5 | 4 | 2 | -1 | 60* | 27* | 45 | 5 | 6
COC(=O)c1ccc(C(C(=O)NCc2ccccc2)N(Cc2cccs2)C(=O)c2cnccn2)cc1 (configuration not stated) | -1 | 16 | -3 | -3 | 35 | · | · | · | ·
CSCCCNC(=O)c1cn(C(C)c2ccccc2)nn1 (configuration not stated) | · | · | · | 1 | · | · | · | · | ·
Clc1cccc(-c2nc(NCCN3CCOCC3)c3ccccc3n2)c1 | -16 | 17 | -1 | 2 | 64* | 32* | 55* | 16* | 16
CC(C)(C)OC(=O)CNC(=O)c1[nH]cnc1C(=O)NCC(=O)OCc1ccccc1 | -27 | 19 | 9 | -9 | 70* | 31* | 56* | 11 | 14
C=CCNC(=O)c1cccc2c1C(=O)c1ccc(N3CCCC3)cc1S2(=O)=O | · | 16 | · | -26 | 12 | · | · | · | ·
COC(=O)[C@]12C[C@H](CC(=O)N3CCC(c4ccccc4)CC3)C(=O)N(Cc3ccco3)C1=C[C@H](C(C)(C)C)O[C@@H]2C | · | · | · | 3 | · | · | · | · | ·
CC(=O)c1ccc(NC(=O)COc2ccccc2C(=O)Nc2ccccc2)cc1 | -12 | 12 | 11 | 15 | 73* | 45* | 67* | 15* | 11
COc1ccc(C(=O)Nc2nc(OCC(F)(F)F)cnc2/C=C\c2ccccc2)c(OC)c1 | · | 1 | · | 6 | -10 | · | · | · | ·
Cc1cccc(/C=N/NC(=O)c2ccccc2OCc2cccc(Br)c2)n1 | -18 | 9 | 14 | -5 | 64* | 22* | 45 | 7 | 15
O=C(Nc1ccc(-c2csc(Nc3ccccc3)n2)cc1)c1ccccc1 | -24 | 6 | -5 | 15 | 74* | 26* | 53* | 5 | 6
c1ccc(-c2c(-c3ccccc3)n(Cc3ccco3)c3ncnc(NCCCn4ccnc4)c23)cc1 | -31 | 27 | 4 | -4 | 61* | 25* | 34 | 22* | 40*
Cc1ccc2nc3sc(C(=O)N4CCCc5ccccc54)c(N)c3cc2c1 | 1 | 16 | -15 | 9 | 26 | · | · | · | ·
COC(=O)[C@H](C(C)C)N(Cc1cn(CC2CCCCC2)nn1)S(=O)(=O)c1ccc(F)cc1Br | · | · | · | 4 | · | · | · | · | ·
O=C(NC1CCCC1)C1(C(=O)C2CC2)CC(c2ccccn2)=NO1 (configuration not stated) | · | · | · | 0 | · | · | · | · | ·
COCCn1cnc2c(c1=O)c1nc3ccccc3nc1n2/N=C/c1cccc(OC)c1 | -9 | 20 | 0 | 5 | 53* | 27* | 44 | 7 | 6

Assay outcomes: PubChem BioAssay, The Scripps Research Institute Molecular Screening Center
